Values after ≈ are worked out from the molar mass of the structure shown.
Experiments:
[1] = Cytotoxicity against human HEL cells assessed as altered cell morphology; type: cell-based
Outline: (§1)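 Uninfected cell cultures run alongside the antiviral assays, exposed to serial compound dilutions and incubated at 37 °C for 2–4 days. Toxicity was scored microscopically and reported as the minimum cytotoxic concentration (MCC), the lowest concentration causing a detectable change in normal cell morphology.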

MDCK = test: Cytotoxicity against MDCK cells assessed as cell viability by MTS assay; type: cell-based, Canis lupus familiaris; conditions: dog, mdck
Outline: (§2)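 Uninfected cultures were run in parallel with the antiviral assays. Viability was read by colorimetric formazan MTS assay.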

[2] = Cytotoxicity against MDCK cells assessed as altered cell morphology; type: cell-based, Canis lupus familiaris; conditions: dog; outline: as §1
Candida albicans = test: Antimicrobial activity against Candida albicans after 48 hrs by tube dilution method; type: functional
Coxsackievirus B4 [3] = test: Antiviral activity against coxsackievirus B4 infected in human HeLa cells assessed as inhibition of virus induced cytopathicity by visual scoring of CPE; type: functional, organism-based; conditions: Enterovirus B
[4] = Cytotoxicity against african green monkey Vero cells assessed as altered cell morphology; type: cell-based; conditions: chlorocebus sabaeus; outline: as §1
[5] = system: Respiratory syncytial virus; test: Antiviral activity against Respiratory syncytial virus infected in human HeLa cells assessed as inhibition of virus induced cytopathicity after 2 to 4 days by MTS assay; type: functional, organism-based
Influenza B virus [6] = test: Antiviral activity against Influenza B virus infected in MDCK cells assessed as inhibition of virus induced cytopathicity by visual scoring of CPE; type: functional, organism-based
[7] = Cytotoxicity against human HeLa cells assessed as altered cell morphology; type: cell-based; outline: as §1
[8] = system: Mammalian orthoreovirus 1; test: Antiviral activity against Reovirus 1 virus infected in african green monkey Vero cells assessed as inhibition of virus induced cytopathicity after 2 to 4 days by MTS assay; type: functional, organism-based; conditions: Mammalian orthoreovirus 1, Vero
Punta Toro virus = test: Antiviral activity against Punta Toro virus infected in african green monkey Vero cells assessed as inhibition of virus induced cytopathicity after 2 to 4 days by MTS assay; type: functional, organism-based
Human alphaherpesvirus 2 = test: Antiviral activity against Herpes simplex virus 2 G infected in HEL cells assessed as inhibition of virus induced cytopathicity after 2 to 4 days by MTS assay; type: functional, organism-based; conditions: Human alphaherpesvirus 2, strain G
Vaccinia virus = test: Antiviral activity against Vaccinia virus infected in HEL cells assessed as inhibition of virus induced cytopathicity after 2 to 4 days by MTS assay; type: functional, organism-based; conditions: Orthopoxvirus vaccinia
Influenza B virus [9] = test: Antiviral activity against Influenza B virus infected in MDCK cells assessed as inhibition of virus induced cytopathicity after 2 to 4 days by MTS assay; type: functional, organism-based
Human alphaherpesvirus 1 [10] = test: Antiviral activity against Herpes simplex virus 1 KOS infected in HEL cells assessed as inhibition of virus induced cytopathicity after 2 to 4 days by MTS assay; type: functional, organism-based; conditions: Human alphaherpesvirus 1, KOS
[11] = Cytotoxicity against cat CRFK cells assessed as cell viability by MTS assay; type: cell-based, Felis catus; conditions: crfk; outline: as §2
Felid alphaherpesvirus 1 = test: Antiviral activity against Feline herpesvirus 1 infected in cat CRFK cells assessed as inhibition of virus induced cytopathicity after 2 to 4 days by MTS assay; type: functional, organism-based; conditions: Felid alphaherpesvirus 1, CRFK
Aspergillus niger = test: Antimicrobial activity against Aspergillus niger after 7 days by tube dilution method; type: functional; conditions: 168 h
Coxsackievirus B4 [12] = test: Antiviral activity against Coxsackie virus B4 infected in african green monkey Vero cells assessed as inhibition of virus induced cytopathicity after 2 to 4 days by MTS assay; type: functional, organism-based; conditions: Enterovirus B
Influenza A virus [13] = test: Antiviral activity against Influenza A H3N2 virus subtype infected in MDCK cells assessed as inhibition of virus induced cytopathicity after 2 to 4 days by MTS assay; type: functional, organism-based
Human respirovirus 3 = test: Antiviral activity against parainfluenza-3 virus infected in african green monkey Vero cells assessed as inhibition of virus induced cytopathicity after 2 to 4 days by MTS assay; type: functional, organism-based; conditions: Human respirovirus 3, Vero
Influenza A virus [14] = test: Antiviral activity against Influenza A H3N2 virus subtype infected in MDCK cells assessed as inhibition of virus induced cytopathicity by visual scoring of CPE; type: functional, organism-based
[15] = system: Vesicular stomatitis virus; test: Antiviral activity against Vesicular stomatitis virus infected in human HeLa cells assessed as inhibition of virus induced cytopathicity by visual scoring of CPE; type: functional, organism-based
Coxsackievirus B4 [16] = test: Antiviral activity against coxsackievirus B4 infected in human HeLa cells assessed as inhibition of virus induced cytopathicity after 2 to 4 days by MTS assay; type: functional, organism-based; conditions: Enterovirus B
Bacillus subtilis = test: Antimicrobial activity against Bacillus subtilis after 24 hrs by tube dilution method; type: functional
Outline: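 Serial dilutions in double-strength nutrient broth (I.P.) with ciprofloxacin as reference, tube dilution, incubated 37 °C for 24 h. MIC is the lowest concentration that inhibited growth.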

Sindbis virus = test: Antiviral activity against Sindbis virus infected in african green monkey Vero cells assessed as inhibition of virus induced cytopathicity after 2 to 4 days by MTS assay; type: functional, organism-based
Staphylococcus aureus = test: Antimicrobial activity against Staphylococcus aureus after 24 hrs by tube dilution method; type: functional
HeLa = test: Cytotoxicity against human HeLa cells assessed as cell viability by MTS assay; type: cell-based; conditions: hela; outline: as §2
[17] = system: Vesicular stomatitis virus; test: Antiviral activity against Vesicular stomatitis virus infected in human HeLa cells assessed as inhibition of virus induced cytopathicity after 2 to 4 days by MTS assay; type: functional, organism-based
[18] = system: Vesicular stomatitis virus; test: Antiviral activity against Vesicular stomatitis virus infected in HEL cells assessed as inhibition of virus induced cytopathicity after 2 to 4 days by MTS assay; type: functional, organism-based
Human alphaherpesvirus 1 [19] = test: Antiviral activity against thymidine kinase deficient acyclovir-resistant Herpes simplex virus 1 KOS infected in HEL cells assessed as inhibition of virus induced cytopathicity after 2 to 4 days by MTS assay; type: functional, organism-based; conditions: Human alphaherpesvirus 1, KOS
[20] = system: Respiratory syncytial virus; test: Antiviral activity against Respiratory syncytial virus infected in human HeLa cells assessed as inhibition of virus induced cytopathicity by visual scoring of CPE; type: functional, organism-based
Feline coronavirus = test: Antiviral activity against Feline coronavirus infected in cat CRFK cells assessed as inhibition of virus induced cytopathicity after 2 to 4 days by MTS assay; type: functional, organism-based; conditions: Alphacoronavirus 1, CRFK
Escherichia coli = test: Antimicrobial activity against Escherichia coli after 24 hrs by tube dilution method; type: functional

Compound	MCC [1]	CC50 (MDCK)	MCC [2]	MFC (Candida albicans)	EC50 (Coxsackievirus B4 [3])	MCC [4]	EC50 [5]	EC50 (Influenza B virus [6])	MCC [7]	EC50 [8]	EC50 (Punta Toro virus)	EC50 (Human alphaherpesvirus 2)	EC50 (Vaccinia virus)	EC50 (Influenza B virus [9])	EC50 (Human alphaherpesvirus 1 [10])	CC50 [11]	EC50 (Felid alphaherpesvirus 1)	MFC (Aspergillus niger)	EC50 (Coxsackievirus B4 [12])	EC50 (Influenza A virus [13])	also measured
Cc1ccccc1C(=O)n1c(-c2ccc(S(=O)(=O)O)cc2)nc2ccccc21	> 100 µg/mL	> 100 µg/mL	> 100 µg/mL	50 µg/mL (≈ 127 µM)	> 100 µg/mL	> 100 µg/mL	> 100 µg/mL	> 100 µg/mL	> 100 µg/mL	> 100 µg/mL	> 100 µg/mL	> 100 µg/mL	> 100 µg/mL	> 100 µg/mL	> 100 µg/mL	> 100 µg/mL	> 100 µg/mL	> 50 µg/mL	> 100 µg/mL	> 100 µg/mL	EC50 (Human respirovirus 3): > 100 µg/mL; EC50 (Influenza A virus [14]): > 100 µg/mL; EC50 [15]: > 100 µg/mL; EC50 (Coxsackievirus B4 [16]): > 100 µg/mL; MBC (Bacillus subtilis): > 50 µg/mL; EC50 (Sindbis virus): > 100 µg/mL; MBC (Staphylococcus aureus): 6.25 µg/mL (≈ 15.9 µM); CC50 (HeLa): > 100 µg/mL; EC50 [17]: > 100 µg/mL; EC50 [18]: > 100 µg/mL; EC50 (Human alphaherpesvirus 1 [19]): > 100 µg/mL; EC50 [20]: > 100 µg/mL; EC50 (Feline coronavirus): > 100 µg/mL; MBC (Escherichia coli): 3.12 µg/mL (≈ 7.95 µM)
COc1ccc(C(=O)n2c(-c3ccc(S(=O)(=O)O)cc3)nc3ccccc32)cc1	> 100 µg/mL	> 100 µg/mL	> 100 µg/mL	> 50 µg/mL	> 100 µg/mL	> 100 µg/mL	> 100 µg/mL	> 100 µg/mL	> 100 µg/mL	> 100 µg/mL	> 100 µg/mL	> 100 µg/mL	> 100 µg/mL	> 100 µg/mL	> 100 µg/mL	> 100 µg/mL	> 100 µg/mL	> 50 µg/mL	> 100 µg/mL	> 100 µg/mL	EC50 (Human respirovirus 3): > 100 µg/mL; EC50 (Influenza A virus [14]): > 100 µg/mL; EC50 [15]: > 100 µg/mL; EC50 (Coxsackievirus B4 [16]): > 100 µg/mL; MBC (Bacillus subtilis): > 50 µg/mL; EC50 (Sindbis virus): > 100 µg/mL; MBC (Staphylococcus aureus): > 50 µg/mL; CC50 (HeLa): > 100 µg/mL; EC50 [17]: > 100 µg/mL; EC50 [18]: > 100 µg/mL; EC50 (Human alphaherpesvirus 1 [19]): > 100 µg/mL; EC50 [20]: > 100 µg/mL; EC50 (Feline coronavirus): > 100 µg/mL; MBC (Escherichia coli): 3.12 µg/mL (≈ 7.64 µM)
O=C(c1ccc([N+](=O)[O-])cc1)n1c(-c2ccc(S(=O)(=O)O)cc2)nc2ccccc21	> 100 µg/mL	> 100 µg/mL	> 100 µg/mL	25 µg/mL (≈ 59 µM)	> 100 µg/mL	> 100 µg/mL	> 100 µg/mL	> 100 µg/mL	> 100 µg/mL	> 100 µg/mL	> 100 µg/mL	> 100 µg/mL	> 100 µg/mL	> 100 µg/mL	> 100 µg/mL	> 100 µg/mL	> 100 µg/mL	> 50 µg/mL	> 100 µg/mL	> 100 µg/mL	EC50 (Human respirovirus 3): > 100 µg/mL; EC50 (Influenza A virus [14]): > 100 µg/mL; EC50 [15]: > 100 µg/mL; EC50 (Coxsackievirus B4 [16]): > 100 µg/mL; MBC (Bacillus subtilis): 50 µg/mL (≈ 118 µM); EC50 (Sindbis virus): > 100 µg/mL; MBC (Staphylococcus aureus): 50 µg/mL (≈ 118 µM); CC50 (HeLa): > 100 µg/mL; EC50 [17]: > 100 µg/mL; EC50 [18]: > 100 µg/mL; EC50 (Human alphaherpesvirus 1 [19]): > 100 µg/mL; EC50 [20]: > 100 µg/mL; EC50 (Feline coronavirus): > 100 µg/mL; MBC (Escherichia coli): 1.56 µg/mL (≈ 3.68 µM)
O=C(c1ccccc1Cl)n1c(-c2ccc(S(=O)(=O)O)cc2)nc2ccccc21	> 100 µg/mL	> 100 µg/mL	> 100 µg/mL	> 50 µg/mL	> 100 µg/mL	> 100 µg/mL	> 100 µg/mL	> 100 µg/mL	> 100 µg/mL	> 100 µg/mL	> 100 µg/mL	> 100 µg/mL	> 100 µg/mL	> 100 µg/mL	> 100 µg/mL	> 100 µg/mL	> 100 µg/mL	> 50 µg/mL	> 100 µg/mL	> 100 µg/mL	EC50 (Human respirovirus 3): > 100 µg/mL; EC50 (Influenza A virus [14]): > 100 µg/mL; EC50 [15]: > 100 µg/mL; EC50 (Coxsackievirus B4 [16]): > 100 µg/mL; MBC (Bacillus subtilis): > 50 µg/mL; EC50 (Sindbis virus): > 100 µg/mL; MBC (Staphylococcus aureus): 25 µg/mL (≈ 60.6 µM); CC50 (HeLa): > 100 µg/mL; EC50 [17]: > 100 µg/mL; EC50 [18]: > 100 µg/mL; EC50 (Human alphaherpesvirus 1 [19]): > 100 µg/mL; EC50 [20]: > 100 µg/mL; EC50 (Feline coronavirus): > 100 µg/mL; MBC (Escherichia coli): 1.56 µg/mL (≈ 3.78 µM)
